The test system of assay [1] is Mus musculus. The experiment in a line: Behavioral time in mouse isolation-induced aggression assay 0 umol/kg administered peritoneally. Type of assay: functional. To be noted: in the assay text read “administered orally” for “administered peritoneally”. Summed up:
(§1)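 Male CF-1 mice. Residents were isolated singly for at least 1 month; group-housed intruders were kept 4-6/cage. Mice weighed 28-30 g at first test. Residents got drug ip or orally in 0.25% methylcellulose or 0.1% citric acid 30 min before an untreated intruder was introduced. Latency to fighting was recorded, capped at 600 s. Dosing was blind, 6/group (vehicle n = 12), Wilcoxon rank sum.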

The test system of assay [2] is Mus musculus. Nature of the assay: Behavioral time in mouse isolation-induced aggression assay 32 umol/kg administered peritoneally. The format is functional. To be noted: in the assay text read “administered orally” for “administered peritoneally”. An outline of the steps: as §1
Assay [3] relates to Mus musculus. Nature of the assay: Behavioral time in mouse face to face assay at 3.2 umol/kg administered. Type of assay: functional. Summed up: (§2)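 Male CF-1 mice (Charles River, 19-29 g), 8 pairs per dose, dosed sc, ip or orally in 0.25% methylcellulose or 0.1% citric acid; 30 min absorption housed with familiar partner. Pairs from different home cages placed in small litter-floored cage; face-to-face interaction duration scored visually for 3 min. Wilcoxon rank sum (two-tailed) vs daily control, p < 0.05.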

The test system of assay [4] is Mus musculus. Nature of the assay: Behavioral time in mouse face to face assay at 0 umol/kg administered. Type of assay: functional. Summed up:
as §2

The test system of assay [5] is Mus musculus. The experiment in a line: Behavioral time in mouse face to face assay at 0.3 umol/kg administered. The format is functional. An outline of the steps:
as §2

Assay [6] has as its system Mus musculus. Nature of the assay: Behavioral time in mouse face to face assay at 32 umol/kg administered. The format is functional. Summed up: as §2
In assay [7] the test system is Mus musculus. The experiment in a line: Behavioral time in mouse face to face assay at 0.3 umol/kg administered perorally (*P<0.05). The format is functional. Summed up: as §2
Assay [8] deals with Mus musculus. Nature of the assay: Behavioral time in mouse face to face assay at 3.3 umol/kg administered perorally (*P<0.05). The format is functional. Summed up: as §2
Assay [9] deals with Mus musculus. Nature of the assay: Behavioral time in mouse face to face assay at 33 umol/kg administered perorally (*P<0.05). The format is functional. An outline of the steps:
as §2

Assay [10] concerns Mus musculus. The experiment in a line: Behavioral time in mouse face to face assay at 0.03 umol/kg administered perorally. The format is functional. Summed up: as §2
In assay [11] the test system is Mus musculus. Nature of the assay: In vivo effective dose administered subcutaneously in mouse hypothermia assay. To be noted: sc. The format is functional. Summed up:
(§3)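 Charles River CF-1 mice (18-22 g, 4 per dose), housed individually 20 min before testing. Rectal temperature taken before dosing and 20 min after (sc 0.1 mL; oral 0.2 mL by gavage needle). A drop of ≥2 °F counted as positive. Doses started at 30 mg/kg and fell by half-log until 0/4 responded.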

Assay [12] relates to Mus musculus. The experiment in a line: Tested in vivo for the maximum temperature decrease in mouse hypothermia assay. Type of assay: functional. Summed up: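 CF-1 mice (18-22 g, 4 per dose), dosed sc or orally. Rectal temperature measured before dosing and 20 min after. The mean maximum temperature drop (°F) at 20 min after any dose is recorded as an efficacy index.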

Assay [13] has as its system Mus musculus. The experiment in a line: Behavioral time in mouse face to face assay at 0 umol/kg administered perorally. Type of assay: functional. Summed up:
as §2

In assay [14] the test system is Mus musculus. Nature of the assay: Tested in vivo for the effective dose administered orally in mouse hypothermia assay. Type of assay: functional. To be noted: po. An outline of the steps:
as §3

For assay [15], the system named is Mus musculus. The experiment in a line: Behavioral time in mouse isolation-induced aggression assay at 10 umol/kg administered perorally (*P<0.05). The format is functional. Summed up:
as §1

Assay [16] concerns Mus musculus. The experiment in a line: Behavioral time in mouse isolation-induced aggression assay at 10 umol/kg administered intraperitoneally (*P<0.05). Type of assay: functional. Summed up: as §1
In assay [17] the test system is Mus musculus. Nature of the assay: Behavioral time in mouse isolation-induced aggression assay at 0 umol/kg administered perorally (*P<0.05). Type of assay: functional. Summed up: as §1
The subject of assay [18] is Mus musculus. Nature of the assay: Behavioral time in mouse isolation-induced aggression assay at 33 umol/kg administered perorally (*P<0.05). The format is functional. An outline of the steps:
as §1

Assay [19] concerns Mus musculus. The experiment in a line: Behavioral time in mouse isolation-induced aggression assay at 0 umol/kg administered intraperitoneally. The format is functional. An outline of the steps: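 Isolated male CF-1 resident mice, housed singly ≥1 month and weighing 28-30 g at testing, were dosed ip or orally in 0.25% methylcellulose or 0.1% citric acid. Dosing was blind, 6 per group (n=12 vehicle). After 30 min an untreated group-housed intruder was introduced. Latency to fighting was recorded, capped at 600 s. Residents rested ≥3 days before reuse. Wilcoxon rank sum.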

The species entered for assay [20] is Felis catus. Nature of the assay: Maximum decrease observed. The format is functional. Also noted: unit not given here.
For assay [21], the species on record is Felis catus. The experiment in a line: Dose at which the SND has been reduced to 50% of the pretreatment value. The format is functional. An outline of the steps:
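Adult cats (2.5-4.0 kg), ketamine 11 mg/kg im then chloralose 80 mg/kg iv, ventilated, gallamine-paralyzed, rectal temperature 37-38 °C. Sympathetic nerve discharge quantified by cumulative integration. Cumulative iv doses were given at 20-min intervals. Value is the dose reducing discharge to 50% of pretreatment.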

In assay [22] the test system is Rattus norvegicus. The experiment in a line: Effect on the synthesis rate of dopamine (DOPA) accumulation at 3.4 umol/kg in the rat ventral limbic brain region. The format is functional, Limbic system. Summed up:
(§4)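 Male Sprague-Dawley rats dosed sc with drug or vehicle at time zero. NSD 1015 (100 mg/kg ip) given 15 min later to block aromatic decarboxylase. Brain DOPA and 5-HTP measured by electrochemical detection with peak integration. Expressed as percent change from NSD 1015 plus saline controls. Control and test groups N = 6 each, compared by unpaired t test.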

Assay [23] relates to Rattus norvegicus. The experiment in a line: Effect on the synthesis rate of 5 HTP accumulation at 3.4 umol/kg in the rat ventral limbic brain region. Type of assay: functional, Limbic system. Summed up:
as §4

For assay [24], the system named is Felis catus. Nature of the assay: Maximum decrease observed following 1 mg/kg dose. Type of assay: functional.
For assay [25], the system named is Mus musculus. Nature of the assay: Behavioral time in mouse face to face assay at 0 umol/kg administered intraperitoneally. Type of assay: functional. An outline of the steps: as §2
Assay [26] deals with Felis catus. Nature of the assay: Dose on arterial blood pressure (BP) in anesthetized cat. The format is functional. An outline of the steps: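 Adult cats (2.5-4.0 kg) anesthetized with ketamine 11 mg/kg im, then chloralose 80 mg/kg iv. Femoral artery cannulated for blood pressure, femoral vein for drug. Ventilated, paralyzed with gallamine 4 mg/kg iv, rectal temperature held at 37-38 °C. Cumulative iv doses given at 20-min intervals. Maximum decrease reported following a 1 mg/kg iv dose.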

Assay [27] relates to Rattus norvegicus. The experiment in a line: Effect on the synthesis rate of dopamine (DOPA) accumulation at the dose of 68 umol/kg in the rat ventral limbic brain region. Type of assay: functional, Limbic system. An outline of the steps:
as §4

The test system of assay [28] is Rattus norvegicus. The experiment in a line: Effect on the synthesis rate of 5 HTP accumulation at 68 umol/kg in the rat ventral limbic brain region. Type of assay: functional, Limbic system. An outline of the steps: as §4

SMILES strings stand for the structures. “And” between values parts separate entries of the source, which are not always exact repeats. Identical values can stand only once.

Broadly, the ED50 is the dose that gives a 50% effect, or the effect in half of the subjects.

With `C=CCN[C@@H]1CCc2cccc(OC)c2[C@@H]1C(=O)OC`, the Time in the assay on Mus musculus [1] was found to be 56 s; in the assay on Mus musculus [2], 120 s; in the assay with Mus musculus [3], 1.1 s; with Mus musculus [4], 0.7 s; with Mus musculus [5], 1 s; with Mus musculus [6], 0.8 s.

As for `CCCN(C)[C@@H]1CCc2cccc(OC)c2[C@@H]1CO`, the Time in the assay with Mus musculus [7] was 2 s; in the assay with Mus musculus [8] it was 1.7 s; in the assay on Mus musculus [9], 2.1 s; in the assay with Mus musculus [10], 1.7 s; in the assay with Mus musculus [13], 1.1 s; in the assay with Mus musculus [15], 125 s. Moreover, the Time with Mus musculus [16] is listed as 329 s; in the assay with Mus musculus [17], 43 s; with Mus musculus [18], 269 s; with Mus musculus [19], 6 s. Besides, the ED50 in the assay with Mus musculus [11] stood at 5.7 µmol/kg; with Mus musculus [14], 32 µmol/kg. In addition, the TMP.decrease in the assay with Mus musculus [12] is 9.1 degrees F and 5 degrees F.

Take `C=CC[C@@H]1c2c(cccc2OC)CC[C@H]1NCCC` (relative stereo): the Max decrease in the assay listed under Felis catus [20] was 16; in the assay on Felis catus [24], 66. In addition, the figures for the ED50 in the assay filed under Felis catus [21], in the assay with Mus musculus [11] and in the assay with Mus musculus [14] were 1.35 µmol/kg, 14 µmol/kg and 59 µmol/kg, respectively. The TMP.decrease in the assay on Mus musculus [12] was 10.2 degrees F and 5.8 degrees F. Also, the Change in the assay with Rattus norvegicus [22] is on record as -4.3%; with Rattus norvegicus [23] it was -6.9%; with Rattus norvegicus [27], 8.1%; in the assay with Rattus norvegicus [28], -16%. The compound further had a Time with Mus musculus [25] of 0.4 s. In the assay on Felis catus [26], this compound returned a BP of 71%.

For the origin of these results see ChEMBL document CHEMBL1126613, “Centrally acting serotonergic agents. Synthesis and structure-activity relationships of C-1- or C-3-substituted derivatives of 8-hydroxy-2-(di-n-propylamino)tetralin” (J Med Chem, 1993).
